Laboratory results published in ChEMBL document CHEMBL1142449 (Bioorg Med Chem, 2008).

How the values were obtained:
Format in all cases: cell-based
[1] = target: T1, Neurotensin receptor type 1 (Homo sapiens, UniProt P30989); test: Displacement of [3H]SR48692 from wild type human NTR1 expressed in HEK293 cells
Procedure, shortened: (§1)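 Membranes from HEK-293 cells transiently transfected (CaHPO4 method) with wild-type or EL1-mutant hNTR1 cDNA and harvested 48 h post-transfection. Homologous competition binding with 0.8 nM [3H]SR 48692 (81 Ci/mmol), adapted to 96-well format. Curves normalized per receptor, 4–6 experiments in triplicate. Kd and Bmax given with 95% confidence intervals.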

[2] = tested on: Neurotensin receptor type 1 (Homo sapiens), P30989 [F127A]; test: (§2) Displacement of [3H]SR48692 from human NTR1 extracellular loop 1 F127A mutant expressed in HEK293 cells; procedure, shortened: as §1
Neurotensin receptor type 1 (Homo sapiens), P30989 [F127A], sequence (P30989 whole entry F127A): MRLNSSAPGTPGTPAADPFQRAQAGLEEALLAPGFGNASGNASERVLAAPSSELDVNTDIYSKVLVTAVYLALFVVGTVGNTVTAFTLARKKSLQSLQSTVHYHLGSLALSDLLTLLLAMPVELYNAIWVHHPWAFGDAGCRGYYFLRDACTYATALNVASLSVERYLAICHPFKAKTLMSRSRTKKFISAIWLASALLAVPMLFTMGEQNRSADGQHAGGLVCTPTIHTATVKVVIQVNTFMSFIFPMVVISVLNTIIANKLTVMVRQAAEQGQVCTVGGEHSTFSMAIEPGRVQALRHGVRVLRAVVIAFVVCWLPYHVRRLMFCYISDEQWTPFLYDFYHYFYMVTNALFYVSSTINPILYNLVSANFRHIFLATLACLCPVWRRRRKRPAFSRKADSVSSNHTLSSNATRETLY

[3] = target: Neurotensin receptor type 1 (Homo sapiens, UniProt P30989, F127A); test: as §2; procedure, shortened: as §1
Neurotensin receptor type 1 (Homo sapiens, UniProt P30989, F127A), sequence (P30989 whole entry F127A): as above

[4] = tested on: Neurotensin receptor type 1 (Homo sapiens), P30989 [H131A]; test: (§3) Displacement of [3H]SR48692 from human NTR1 extracellular loop 1 H131A mutant expressed in HEK293 cells; procedure, shortened: as §1
Neurotensin receptor type 1 (Homo sapiens), P30989 [H131A], sequence (P30989 whole entry H131A): as the sequence (P30989 whole entry F127A) above, with A127F, H131A counted along it

[5] = target: Neurotensin receptor type 1 (Homo sapiens, UniProt P30989, H131A); test: as §3; procedure, shortened: as §1
Neurotensin receptor type 1 (Homo sapiens, UniProt P30989, H131A), sequence (P30989 whole entry H131A): as the sequence (P30989 whole entry F127A) above, with A127F, H131A counted along it

[6] = tested on: Neurotensin receptor type 1 (Homo sapiens), P30989 [P133A]; test: (§4) Displacement of [3H]SR48692 from human NTR1 extracellular loop 1 P133A mutant expressed in HEK293 cells; procedure, shortened: as §1
Neurotensin receptor type 1 (Homo sapiens), P30989 [P133A], sequence (P30989 whole entry P133A): as the sequence (P30989 whole entry F127A) above, with A127F, P133A counted along it

[7] = target: Neurotensin receptor type 1 (Homo sapiens, UniProt P30989, P133A); test: as §4; procedure, shortened: as §1
Neurotensin receptor type 1 (Homo sapiens, UniProt P30989, P133A), sequence (P30989 whole entry P133A): as the sequence (P30989 whole entry F127A) above, with A127F, P133A counted along it

[8] = tested on: Neurotensin receptor type 1 (Homo sapiens), P30989 [W134A]; test: (§5) Displacement of [3H]SR48692 from human NTR1 extracellular loop 1 W134A mutant expressed in HEK293 cells; procedure, shortened: as §1
Neurotensin receptor type 1 (Homo sapiens), P30989 [W134A], sequence (P30989 whole entry W134A): as the sequence (P30989 whole entry F127A) above, with A127F, W134A counted along it

[9] = target: Neurotensin receptor type 1 (Homo sapiens, UniProt P30989, W134A); test: as §5; procedure, shortened: as §1
Neurotensin receptor type 1 (Homo sapiens, UniProt P30989, W134A), sequence (P30989 whole entry W134A): as the sequence (P30989 whole entry F127A) above, with A127F, W134A counted along it

[10] = tested on: Neurotensin receptor type 1 (Homo sapiens), P30989 [F136A]; test: (§6) Displacement of [3H]SR48692 from human NTR1 extracellular loop 1 F136A mutant expressed in HEK293 cells; procedure, shortened: as §1
Neurotensin receptor type 1 (Homo sapiens), P30989 [F136A], sequence (P30989 whole entry F136A): as the sequence (P30989 whole entry F127A) above, with A127F, F136A counted along it

[11] = target: Neurotensin receptor type 1 (Homo sapiens, UniProt P30989, F136A); test: as §6; procedure, shortened: as §1
Neurotensin receptor type 1 (Homo sapiens, UniProt P30989, F136A), sequence (P30989 whole entry F136A): as the sequence (P30989 whole entry F127A) above, with A127F, F136A counted along it

[12] = tested on: Neurotensin receptor type 1 (Homo sapiens), P30989 [W129A]; test: (§7) Displacement of [3H]SR48692 from human NTR1 extracellular loop 1 W129A mutant expressed in HEK293 cells; procedure, shortened: as §1
Neurotensin receptor type 1 (Homo sapiens), P30989 [W129A], sequence (P30989 whole entry W129A): as the sequence (P30989 whole entry F127A) above, with A127F, W129A counted along it

[13] = target: Neurotensin receptor type 1 (Homo sapiens, UniProt P30989, W129A); test: as §7; procedure, shortened: as §1
Neurotensin receptor type 1 (Homo sapiens, UniProt P30989, W129A), sequence (P30989 whole entry W129A): as the sequence (P30989 whole entry F127A) above, with A127F, W129A counted along it

[14] = target: T1, Neurotensin receptor type 1; test: Displacement of [3H]NT(8-13) from wild type human NTR1 expressed in HEK293 cells

T1 sequence (P30989 whole entry): as the sequence (P30989 whole entry F127A) above, with A127F counted along it

Molecule `COc1cccc(OC)c1-c1cc(C(=O)NC2(C(=O)O)C3CC4CC(C3)CC2C4)nn1-c1ccnc2cc(Cl)ccc12` (stereo not given) [REMINERTANT] has a Bmax [1] of 15 pmol/mg, a Kd [1] of 8.9 nM and a Bmax [2] of 18 pmol/mg. The Kd [3] was 19 nM, the Bmax [4] was 16 pmol/mg and the Kd [5] was 8.4 nM. The Bmax [6] was 9.3 pmol/mg, the Kd [7] was 9.2 nM and the Bmax [8] was 10 pmol/mg. For the same molecule, the Kd [9] was 23 nM, the Bmax [10] was 10 pmol/mg and the Kd [11] was 33 nM. The Bmax [12] was 9.4 pmol/mg and the Kd [13] was 27 nM.

With `CC[C@H](C)[C@H](NC(=O)[C@H](Cc1ccc(O)cc1)NC(=O)[C@@H]1CCCN1C(=O)[C@H](CCCNC(=N)N)NC(=O)[C@@H](N)CCCNC(=N)N)C(=O)NC1(C(=O)O)C2CC3CC(C2)CC1C3` (stereo not given in full) the Ki [14] was 2.4 nM.
